High-throughput results deposited in PubChem by several laboratories.
Hits are enriched below; roughly 2.4% of the tested compounds scored in any of these assays.
beta cell repl = inducers of beta-cell replication in MIN6 cells. MIN6 cells proliferation, ATPlite luminescence, 48 h; cells starved in 0.2% serum; 100% = growth in 10% serum. proliferation, % at 10 µM. 330,000 compounds, 0.29% hits. AID 2380;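 active = compounds whose signal lies at least 3.5 SD above the mean of all wells on their plate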;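 also: 0% = DMSO-treated cells in low-serum medium and 100% = 10% serum control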
SR-BI DiI inh = blocks mouse SR-BI lipid uptake from DiI-HDL | Q61009 | ldlA[mSR-BI] CHO cells, DiI-HDL uptake fluorescence, 3 h | inhibition, % at 12.5 µM | 320,000 compounds, 0.96% hits;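 active = mean replicate inhibition of at least 70% and a set share of replicates each scoring 70 or more; inconclusive = meets just one of the two criteria; inactive = fails both criteria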;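 also: 0% = median of neutral control wells and 100% = median of positive control wells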
Target sequence (Q61009 whole entry, looked up): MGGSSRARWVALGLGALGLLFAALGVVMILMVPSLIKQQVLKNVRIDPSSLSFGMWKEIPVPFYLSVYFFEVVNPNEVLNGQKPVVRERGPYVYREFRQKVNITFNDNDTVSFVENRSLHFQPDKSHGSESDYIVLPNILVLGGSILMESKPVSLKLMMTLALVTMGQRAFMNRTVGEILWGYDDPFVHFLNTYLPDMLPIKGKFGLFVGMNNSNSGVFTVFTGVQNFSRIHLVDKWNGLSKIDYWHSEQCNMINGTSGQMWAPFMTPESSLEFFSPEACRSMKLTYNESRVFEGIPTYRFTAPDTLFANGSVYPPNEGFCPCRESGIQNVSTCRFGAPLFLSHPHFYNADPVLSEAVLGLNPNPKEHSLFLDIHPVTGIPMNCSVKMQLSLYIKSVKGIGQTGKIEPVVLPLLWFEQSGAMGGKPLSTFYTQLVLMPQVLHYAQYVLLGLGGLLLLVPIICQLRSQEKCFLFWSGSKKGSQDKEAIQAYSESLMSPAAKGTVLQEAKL
SR-BI uptake up = activators of SR-BI mediated HDL lipid uptake; AID 504775; 320,000 compounds, 0.096% hits; CHO ldlA[mSR-BI] cells, DiI-HDL uptake fluorescence, 3 h; 100 = double the neutral-control signal; activation, % at 12.5 µM;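 active = mean replicate activation of at least 60% and every replicate at or above 60%; inconclusive = mean or all-replicate condition met, but not both; inactive = mean below 60% and not all replicates reaching 60%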;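 also: 0% = median plate neutral-control signal and 100% = twice that signal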
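system = CHO ldlA[mSR-BI] cells, LDL receptor-null, SR-BI overexpressing | medium = Ham's F12 with 0.5% BSA, HEPES 25 mM, pH 7.4 | probe or stimulus = DiI-HDL 10 µg/mL | compound dosing = single-point compound dose | incubation = compound exposure 3 h, 37 °C | technique = DiI fluorescence, bottom read | read-out = cell-associated DiI fluorescence as measure of HDL uptake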
Calb FLC = C. albicans growth modulation with fluconazole; C. albicans CaCi-2 + fluconazole, Alamar Blue growth, 48 h; growth inhibition, % (concentration not given with the values); 300,000 compounds, 0.57% hits;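 active = growth inhibition above about 58% in most replicates, limit read from the data, passing the limit was not always enough; inconclusive = exactly half the replicates above a set limit; inactive = most replicates below a set limit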;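 also: all wells also contain fluconazole at 8 µg/ml as a sub-toxic cotreatment; 0% = median of DMSO wells and 100% = median of geldanamycin control wells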
Insulin prom up = MIN6 insulin promoter up-regulation; MIN6 insulin promoter-GFP reporter, high-content imaging; hits give high values; z-score at 5 µM; 190,000 compounds, 0.3% hits; AID 1625;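 active = z-score above 3 at 5 µM with at least 500 cells counted in the well; inconclusive = wells under 500 cells, flagged as cytotoxic or low count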
HTR2A ag = mouse HTR2A agonism via beta-arrestin recruitment; P35363; CHO-K1 mHTR2A beta-arrestin complementation, luminescence; percent of 30 µM serotonin response; activation, % at 7.6 µM; 360,000 compounds, 0.66% hits; AID 624169;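 active = activation above a run cutoff, the mean activation of all tested compounds plus 3 SD, cut at about 14% in these data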;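 also: 0% = plate median of compound wells and 100% = 30 µM serotonin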
MOR ag counter = activates human mu opioid receptor in HTR2A counterscreen | 2,300 compounds, 5.3% hits | shares compounds with HTR2A ag | activation, % at 9.3 µM | U2OS OPRM1 beta-arrestin PathHunter, luminescence; DMSO 0%, DAMGO 9.3 µM 100%;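 active = mean activation above the mean of DMSO-only wells plus 3 SD, cut at about 0.5% in these data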
m5-HT2A ag conf = confirmation of mouse HTR2A serotonin receptor agonists | activation, % at 7.6 µM | 2,300 compounds, 19% hits | shares compounds with HTR2A ag | AID 624381 | CHO-K1 PathHunter beta-arrestin recruitment, luminescence; DMSO 0%, 30 µM serotonin 100%;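 active = mean activation across triplicates above the hit threshold derived in the original primary screen, cut at about 15% in these data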
Active calls of the source: *; ? = inconclusive; / = no result shown.

SMILES | beta cell repl | SR-BI DiI inh | SR-BI uptake up | Calb FLC | Insulin prom up | HTR2A ag | MOR ag counter | m5-HT2A ag conf
O=C1C(C=Nc2ccccc2O)=C(O)c2ccccc21 | -2 | 52 | -52 | -22 | -0.42 | -4 | / | /
COc1cc(NC(=O)c2ccc3c(SCC(=O)O)c4c(nc3c2)CCCC4)cc(OC)c1OC | 0 | 19 | -19 | 4 | -0.59 | 15* | -1 | -3
CN(C)c1ccc(C=C2C=Cc3ccccc32)cc1 | / | 38 | -38 | / | / | 1 | / | /
COc1cc(OC)nc(NC(=O)CS(=O)(=O)c2ccccc2)n1 | -1 | -15 | / | 3 | 0.51 | 16* | 0 | 3
CCCNC(=O)C1(C)CCCN(C(=O)c2ccccc2F)C1 (stereo not given) | / | / | / | / | / | 17* | -1 | -3
CC1CC(C)C(=O)C(C(CC2CC(=O)NC(=O)C2)OC(=O)CC(=O)c2ccccc2)C1 (stereo not given) | / | -29 | 29 | / | / | -1 | / | /
CSc1ncccc1C(=O)Nc1ncc(C)s1 | -4 | 11 | -11 | 0 | / | 4 | / | /
Cc1ccccc1Nc1nc(-c2sc(NC(=O)c3ccco3)nc2C)cs1 | -7 | 29 | -29 | 0 | -0.71 | 19* | 0 | 1
CCc1ccccc1NC(=O)NNC(=O)c1ccc2ccccc2c1O | 1 | -14 | 14 | 23 | / | 8 | / | /
COc1cccc(CN2CCN(C(=O)c3ccc(-c4ccccc4)cc3)CC2)c1OC | -3 | 9 | -9 | -7 | 0.12 | 3 | / | /
C=CCN1C(=O)/C(=C2/C(=O)N(CC(=O)O)c3ccccc32)S/C1=N/c1nccs1 | / | / | / | 3 | 0.57 | / | / | /
COC(=O)[C@H]1C[C@H](OC(=O)Nc2c(C)noc2C)[C@@]2(O)CN(S(=O)(=O)c3ccc(C)cc3)CC2[C@H]1C(=O)OC (stereo not given in full) | / | / | / | / | / | 16* | 0 | -2
COc1ccc(OC)c(NC(=O)C2(C)CCN2CCOc2ccccc2)c1 (stereo not given) | / | / | / | / | / | -1 | / | /
NC(N)=NC(=O)Cc1c(Cl)cccc1Cl | -7 | -2 | 5 | -9 | / | 30* | -1 | 40*
CN(CC(=O)Nc1ccccc1Br)C(=O)Cn1[nH]c(=O)c2ccccc2c1=O | 0 | 11 | -11 | / | / | 10 | / | /
O=c1c2ccccc2nc(-c2ccc([N+](=O)[O-])cc2)n1O | -1 | 8 | -8 | 61 | -1.1 | 16* | 0 | -2
CCCCNc1c(-c2cccnc2)nc2nc(C)cc(C)n12 | / | / | / | / | / | 20* | -1 | -4
CCC(C)(C)c1ccc(OCCCC[n+]2ccccc2)c(C(C)(C)CC)c1 | -6 | -46 | 46 | / | ? | -3 | / | /
CCN(CC)C(=O)c1sc2nc(N3CCOCC3)c3c(c2c1N)CCCC3 | -1 | 20 | -20 | 10 | -1.1 | -1 | / | /
Cc1ccc(N(CC(=O)Nc2cccc(C)c2)S(=O)(=O)c2cccc3nonc23)cc1 | -1 | 18 | -18 | -8 | -1 | -9 | / | /
O=c1ccn([C@@H]2O[C@H](CNCc3ccccc3OCc3ccc(Cl)cc3Cl)[C@@H](O)[C@H]2O)c(=O)[nH]1 | / | / | / | / | / | -5 | / | /
COc1ccc(NC(=O)C2Cc3c(-c4cccc(C(N)=O)c4)ccnc3O2)cc1 (stereo not given) | / | / | / | / | / | 3 | / | /
N#CC(c1ccc(F)cc1)c1ccc(C(=O)c2ccc(F)cc2)cc1 (stereo not given) | -4 | -12 | 12 | 25 | / | 14* | 0 | -6
CC1COC(c2cccn2Cc2ccccc2Cl)=N1 (stereo not given) | 4 | 2 | -2 | 1 | 0.45 | 24* | 0 | -2
COc1cccc(-c2cc(C(=O)NC3CCCCC3)no2)c1 | 1 | -3 | 3 | -5 | / | -7 | / | /
SMILES | beta cell repl | SR-BI DiI inh | SR-BI uptake up | Calb FLC | Insulin prom up | HTR2A ag | MOR ag counter | m5-HT2A ag conf
Cc1oc(-c2cccs2)cc1C(=O)N1CCCC(C)(C(=O)O)C1 (stereo not given) | / | / | / | / | / | 2 | / | /
COc1ccc(-c2csc(C(C)(O)c3ccc(F)c(F)c3)n2)cc1 (stereo not given) | / | / | / | / | / | 15* | 0 | -4
O=C(NC(=O)c1ccccc1)OCC(F)(F)F | 0 | -19 | 19 | -12 | 2.1 | -1 | / | /
COC(=O)c1ccc2c(=O)n(CCN3CCOCC3)c(SCC(=O)NCc3ccccc3)nc2c1 | -1 | -8 | 8 | 2 | / | 16* | -1 | -5
CCS(=O)(=O)Nc1ccc(-c2nc3cccnc3s2)cc1 | -3 | 3 | -3 | -4 | -0.12 | 27* | 0 | -3
O=C1C2CCCN2C(=O)N1CCN1CCN(c2ccccc2)CC1 (stereo not given) | 0 | 25 | -25 | -4 | 0.14 | 0 | / | /
O=C(CSc1n[nH]c(-c2ccco2)n1)Nc1sc2c(c1C(=O)Nc1ccccc1)CCCC2 | -3 | 34 | -34 | 8 | -0.03 | 16* | 0 | 18*
CSCCC(C(=O)NC(C)(C)C)n1c(-c2ccc(C)cc2)nc2ccccc21 (stereo not given) | / | / | / | / | / | -8 | / | /
O=C(Nc1cc(Sc2ccccn2)cc([N+](=O)[O-])c1)c1ccc(Cl)cc1 | -4 | ? | -77 | 0 | / | 1 | / | /
O=C(CSc1ccc(F)cc1)Nc1ccc2c(c1)C(=O)NC2=O | -4 | -10 | 10 | -4 | / | -7 | / | /
O=C(CSc1n[nH]c(=O)n1C1CC1)NCc1ccccc1 | -2 | -11 | 11 | -19 | / | 15* | -1 | -3
CN(C)C(=O)c1ccc(NC(=O)COC(=O)C2=COCCO2)cc1 | 2 | -20 | 20 | -5 | / | 18* | -1 | -4
C[C@H](NC(=O)c1[nH]cnc1C(=O)Nc1ccc(CNC(=O)OC(C)(C)C)cc1)C(=O)OC(C)(C)C | -8 | 29 | -29 | 14 | -2 | 19* | 0 | 2
COc1cc2c(c(OC)c1OC)-c1ccc(OC)c(=O)cc1C(NC(C)=O)CC2 (stereo not given) | -4 | 23 | -23 | 8 | / | 9 | / | /
CCCS(=O)(=O)NC(=O)C1(C)CCN(C(=O)C2(c3ccc(Cl)cc3)CCCC2)C1 (stereo not given) | / | / | / | / | / | 16* | 0 | 2
Cc1cc(Cl)cc(C)c1OCCNCc1ccccc1 | -2 | 12 | -12 | -15 | / | 21* | 0 | 11
